Experimental data from ChEMBL document CHEMBL1147450, “N2-benzyl-N1-(1-(1-naphthyl)ethyl)-3-phenylpropane-1,2-diamines and conformationally restrained indole analogues: development of calindol as a new calcimimetic acting at the calcium sensing receptor” (Bioorg Med Chem Lett, 2004).

biological target: T1, Extracellular calcium-sensing receptor (Rattus norvegicus, UniProt P48442); assay: Ability to stimulate [3H]inositol phosphates accumulation in CHO cells expressing rat Calcium sensing receptor (CaSR) at 2 mM [Ca2+]; assay type: functional, cell-based
T1 sequence (P48442 whole entry): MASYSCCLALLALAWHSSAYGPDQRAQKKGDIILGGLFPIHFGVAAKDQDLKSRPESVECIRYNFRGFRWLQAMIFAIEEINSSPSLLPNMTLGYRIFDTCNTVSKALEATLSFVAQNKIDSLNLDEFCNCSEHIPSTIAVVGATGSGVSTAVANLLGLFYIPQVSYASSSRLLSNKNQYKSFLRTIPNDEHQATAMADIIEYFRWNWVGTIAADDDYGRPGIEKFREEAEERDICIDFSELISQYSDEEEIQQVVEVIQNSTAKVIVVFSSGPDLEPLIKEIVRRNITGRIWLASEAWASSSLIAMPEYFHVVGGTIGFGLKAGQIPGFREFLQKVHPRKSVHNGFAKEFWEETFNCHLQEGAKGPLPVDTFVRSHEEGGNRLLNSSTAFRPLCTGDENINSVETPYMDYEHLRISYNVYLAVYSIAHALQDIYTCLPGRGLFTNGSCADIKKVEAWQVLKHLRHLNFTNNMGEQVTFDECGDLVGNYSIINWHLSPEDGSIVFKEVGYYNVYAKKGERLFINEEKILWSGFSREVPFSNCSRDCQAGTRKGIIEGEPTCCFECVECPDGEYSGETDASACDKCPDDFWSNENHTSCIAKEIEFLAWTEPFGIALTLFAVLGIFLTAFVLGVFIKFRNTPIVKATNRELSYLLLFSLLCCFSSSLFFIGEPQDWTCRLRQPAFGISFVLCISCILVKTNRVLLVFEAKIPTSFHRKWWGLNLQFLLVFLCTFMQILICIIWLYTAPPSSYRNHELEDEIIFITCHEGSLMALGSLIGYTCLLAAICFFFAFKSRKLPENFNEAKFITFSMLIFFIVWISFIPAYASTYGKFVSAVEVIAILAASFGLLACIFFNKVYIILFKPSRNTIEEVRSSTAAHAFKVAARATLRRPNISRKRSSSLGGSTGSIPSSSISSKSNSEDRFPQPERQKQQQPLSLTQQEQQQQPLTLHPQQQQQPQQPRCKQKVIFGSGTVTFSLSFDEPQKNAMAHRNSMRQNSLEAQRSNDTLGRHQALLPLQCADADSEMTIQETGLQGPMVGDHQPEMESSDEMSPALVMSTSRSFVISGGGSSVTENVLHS
Outline: (§1)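 CHO cells stably transfected with rat brain CaSR, grown in basal Ham's F-12 (0.3 mM Ca2+, 0.6 mM Mg2+), prelabelled overnight with 0.5 µCi/mL myo-[3H]inositol. Drugs were made as 10 mM ethanol stocks, diluted in basal medium, and incubated at 37 °C with 2 mM extracellular Ca2+. Read-out is [3H]IP accumulation as % of the 10 mM Ca2+ maximal response. Two to five independent experiments in triplicate, mean ± SEM.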

SMILES | EC50 [nM]
CC(NCc1cc2ccccc2[nH]1)c1cccc2ccccc12 (racemic) | 1300
C[C@@H](NCc1cc2ccccc2[nH]1)c1cccc2ccccc12 | 1000

biological target: T2, Extracellular calcium-sensing receptor (Homo sapiens, UniProt P41180); assay: Ability to stimulate [3H]inositol phosphates accumulation in HEK293 cells expressing the human calcium sensing receptor (CaSR) at 2 mM [Ca2+]; assay type: functional, cell-based
T2 sequence (P41180 whole entry): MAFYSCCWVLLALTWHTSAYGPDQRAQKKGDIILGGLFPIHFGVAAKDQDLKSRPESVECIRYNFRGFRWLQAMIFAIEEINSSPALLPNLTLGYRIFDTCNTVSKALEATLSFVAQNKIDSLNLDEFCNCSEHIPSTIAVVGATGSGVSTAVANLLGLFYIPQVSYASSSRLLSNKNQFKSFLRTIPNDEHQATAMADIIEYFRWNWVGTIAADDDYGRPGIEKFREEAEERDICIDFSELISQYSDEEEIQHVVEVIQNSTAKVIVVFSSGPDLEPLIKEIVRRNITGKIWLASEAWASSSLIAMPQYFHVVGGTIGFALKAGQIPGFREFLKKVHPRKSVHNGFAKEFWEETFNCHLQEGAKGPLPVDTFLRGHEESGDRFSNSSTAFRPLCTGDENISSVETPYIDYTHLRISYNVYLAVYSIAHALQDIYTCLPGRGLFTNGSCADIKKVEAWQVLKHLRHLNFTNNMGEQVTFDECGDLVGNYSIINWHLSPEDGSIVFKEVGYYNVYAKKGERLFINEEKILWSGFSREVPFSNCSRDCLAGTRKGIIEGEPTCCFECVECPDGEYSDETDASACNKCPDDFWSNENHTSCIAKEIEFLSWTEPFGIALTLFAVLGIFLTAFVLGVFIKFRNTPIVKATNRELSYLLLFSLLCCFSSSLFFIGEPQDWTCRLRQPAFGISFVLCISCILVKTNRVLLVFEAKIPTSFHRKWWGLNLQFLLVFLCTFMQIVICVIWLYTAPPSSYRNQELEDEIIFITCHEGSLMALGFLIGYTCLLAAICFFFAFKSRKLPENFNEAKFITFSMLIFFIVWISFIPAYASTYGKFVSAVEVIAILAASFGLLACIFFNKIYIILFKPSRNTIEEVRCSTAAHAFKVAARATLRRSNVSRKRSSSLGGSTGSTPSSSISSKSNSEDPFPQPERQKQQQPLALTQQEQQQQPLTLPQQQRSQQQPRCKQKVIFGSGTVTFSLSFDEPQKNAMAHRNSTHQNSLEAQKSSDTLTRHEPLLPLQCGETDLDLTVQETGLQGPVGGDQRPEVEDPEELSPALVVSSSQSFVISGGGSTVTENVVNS
Outline: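 HEK293 cells transiently expressing human CaSR, prelabelled with myo-[3H]inositol. Increasing drug concentrations were applied in the presence of 2 mM extracellular Ca2+. [3H]IP accumulation is expressed as % of the 10 mM Ca2+ response, and EC50 and maximal stimulation come from the dose-response curve. Three to five independent experiments in triplicate.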

SMILES | EC50 [nM]
C[C@@H](NCc1cc2ccccc2[nH]1)c1cccc2ccccc12 | 310

biological target: T3, Extracellular calcium-sensing receptor (Rattus norvegicus) (UniProt P48442); assay: Maximal stimulation of [3H]-inositol phosphates production in CHO cells expressing rat Calcium sensing receptor (CaSR) at 10 mM [Ca2+]; assay type: functional, cell-based; outline: as §1
T3 sequence (whole entry): T1 sequence (P48442 whole entry)

SMILES | Accumulation [%]
CC(NCc1cc2cc(Cl)ccc2[nH]1)c1cccc2ccccc12 (centres undefined) | 60
CC(NCc1cc2cc(F)ccc2[nH]1)c1cccc2ccccc12 (centres undefined) | 87
COc1ccc2[nH]c(CNC(C)c3cccc4ccccc34)cc2c1 (centres undefined) | 55
C[C@H](NCc1cc2ccccc2[nH]1)c1cccc2ccccc12 | 32
CC(NCc1cc2ccccc2[nH]1)c1cccc2ccccc12 (racemic) | 103
C[C@@H](NCc1cc2ccccc2[nH]1)c1cccc2ccccc12 | 117
COc1cc2cc(CNC(C)c3cccc4ccccc34)[nH]c2cc1OC (centres undefined) | 34
CC(NCc1cc2ccccc2n1C)c1cccc2ccccc12 (centres undefined) | 79
COc1ccc(S(=O)(=O)n2c(CNC(C)c3cccc4ccccc34)cc3ccccc32)cc1OC (centres undefined) | 54
CC(NC(=O)c1cc2ccccc2[nH]1)c1cccc2ccccc12 (centres undefined) | 2

More lines, now with the values ahead:

Accumulation [%] | SMILES
95 | CC(NCC(Cc1ccccc1)NCc1ccc(F)cc1)c1cccc2ccccc12 (centres undefined)
80 | CC(NCC(Cc1ccccc1)NCc1ccccc1)c1cccc2ccccc12 (centres undefined)
78 | CC(NCC(Cc1ccccc1)NCc1cccc(Cl)c1)c1cccc2ccccc12 (centres undefined)
80 | COc1ccc(CNC(CNC(C)c2cccc3ccccc23)Cc2ccccc2)cc1 (centres undefined)
98 | CC(NCC(Cc1ccccc1)NCc1ccccc1Cl)c1cccc2ccccc12 (centres undefined)
74 | COc1ccc(CNC(CNC(C)c2cccc3ccccc23)Cc2ccccc2)cc1OC (centres undefined)
